According to publication PMC5084670 (Cancer Science, 2016):

Assays:
[1] = tested on: advanced solid tumors; assay: Tumor response by RECIST version 1.0; format: in vivo, human
Procedure, shortened: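 Daily oral test compound was given in 28-day cycles to adults with advanced solid tumors who had measurable or evaluable disease. Investigators judged tumor response from CT or MRI scans according to RECIST version 1.0.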

[2] = Pharmacokinetics of sonidegib in plasma; format: in vivo, human; settings: for Exposure accumulation as the AUC ratio / AUC accumulation: cycle 1 day 15; for AUC(0-t) / Tmax / Cmax: human, plasma, oral; for Tmax: T max; for Cmax: C max
[3] = cited from earlier work
[4] = tested on: primary human muscle cells; settings: cited from earlier work
[5] = cited from earlier work; remark: listed apart in the source
[6] = tested on: GLI1; assay: GLI1 expression in normal skin samples by RT-PCR; format: in vivo, human
Procedure, shortened: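 Adult Asian patients with advanced solid tumors took oral test compound once daily in 28-day cycles after a 7-day single-dose run-in. Normal skin was sampled before treatment, at the end of cycle 1, and within 14 days after the last dose. RNA was extracted and analysed by RT-PCR to estimate GLI1 expression as a marker of Hh pathway activation.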

[7] = tested on: murine model of MB with deletion of PTCH1; settings: cited from earlier work
[8] = patients from Europe and the USA, CLDE225X2101 study

Cc1c(C(=O)Nc2ccc(N3C[C@@H](C)O[C@@H](C)C3)nc2)cccc1-c1ccc(OC(F)(F)F)cc1 [Sonidegib]
Stable disease (SD), number of patients ([1]; group 1, 400 mg): 4 patients | Stable disease (SD), number of patients ([1]; group 1, 600 mg): 1 patients | Progressive disease, patients ([1]; group 1, 15 patients): 71% | Stable disease (SD), patients ([1]; group 1, five patients): 24% | Complete response or partial response ([1]; group 1 and group 2): Neither complete response nor partial response was observed | Stable disease (SD), number of patients ([1]; group 2, 600 mg): three | Best overall response SD, patients ([1]; group 2, 10 patients): 42% | Progressive disease, patients ([1]; group 2, nine patients): 38% | Steady state ([2]; both groups): not achieved within cycle 1 | Plasma concentration at 168 h after a single dose ([2]; both groups at every dose): detected | Exposure accumulation as the AUC ratio ([2]; group 1, 400 mg): 4.9 fold | Accumulation in trough levels ([2]; group 1, 400 mg, cycle 2 day 1 vs 24-h post-dose concentration in run-in): 12.4 fold | Accumulation in trough levels ([2]; group 1, 400 mg, cycle 2 day 22 vs 24-h post-dose concentration in run-in): 19.6 fold | Exposure accumulation as the AUC ratio ([2]; group 1, 600 mg): 4.6 fold | Accumulation in trough levels ([2]; group 1, 600 mg, cycle 2 day 1 vs 24-h post-dose concentration in run-in): 14.3 fold | Accumulation in trough levels ([2]; group 1, 600 mg, cycle 2 day 22 vs 24-h post-dose concentration in run-in): 19.9 fold | AUC accumulation ([2]; group 2, 400 mg): approximately 4.3 fold | Trough accumulation ([2]; group 2, 400 mg, cycle 2 day 1): 13.9 fold | Trough accumulation ([2]; group 2, 400 mg, cycle 2 day 22): 16.3 fold | AUC accumulation ([2]; group 2, 600 mg): ~4.2 fold | Trough accumulation ([2]; group 2, 600 mg, cycle 2 day 1): 12.3 fold | Trough accumulation ([2]; group 2, 600 mg, cycle 2 day 22): 13.8 fold | AUC accumulation ([2]; group 2, 800 mg): ~6.0 fold | AUC(0-t) ([2]; 400 mg q.d., AUClast, cycle 1, day 15 (last sampling 24 h), group 2, 400 mg q.d., n = 9, geometric mean (% CV)): 12300 ng·h/mL | AUC(0-t) ([2]; 400 mg, AUC0–24, pharmacokinetic run-in (single dose), group 1, 400 mg, n = 12, geometric mean (% CV)): 2010 ng·h/mL | AUC(0-t) ([2]; 400 mg, AUC0–24, pharmacokinetic run-in (single dose), group 2, 400 mg, n = 12, geometric mean (% CV)): 2890 ng·h/mL | Tmax ([2]; 400 mg, cycle 1, day 15, group 1, 400 mg q.d., n = 12, median): 2 h | Tmax ([2]; 400 mg, pharmacokinetic run-in (single dose), group 1, 400 mg, n = 12, median): 3 h | Tmax ([2]; 400 mg, pharmacokinetic run-in (single dose), group 2, 400 mg, n = 12, median): 3 h | AUC(0-t) ([2]; 600 mg, AUC0–24, pharmacokinetic run-in (single dose), group 1, 600 mg, n = 9, geometric mean (% CV)): 3330 ng·h/mL | AUC(0-t) ([2]; 600 mg, AUC0–24, pharmacokinetic run-in (single dose), group 2, 600 mg, n = 8, geometric mean (% CV)): 3420 ng·h/mL | Cmax ([2]; 600 mg, cycle 1, day 15, group 1, 600 mg q.d., n = 8, geometric mean (% CV)): 1010 ng/mL | Tmax ([2]; 600 mg, cycle 1, day 15, group 1, 600 mg q.d., n = 8, median): 2 h | Tmax ([2]; 600 mg, cycle 1, day 15, group 2, 600 mg q.d., n = 5, median): 4 h | Tmax ([2]; 600 mg, pharmacokinetic run-in (single dose), group 1, 600 mg, n = 9, median): 2 h | Tmax ([2]; 600 mg, pharmacokinetic run-in (single dose), group 2, 600 mg, n = 8, median): 3 h | AUC(0-t) ([2]; 800 mg, AUC0–24, pharmacokinetic run-in (single dose), group 2, 800 mg, n = 4, geometric mean (% CV)): 3650 ng·h/mL | Cmax ([2]; 800 mg, cycle 1, day 15, group 2, 800 mg q.d., n = 2, geometric mean (% CV)): 1230 ng/mL | Tmax ([2]; 800 mg, pharmacokinetic run-in (single dose), group 2, 800 mg, n = 4, median): 2 h | Tmax ([2]; after a single dose in run-in period and repeated dosing in cycle 1 day 15, both groups): 2 to 4 h | Rhabdomyolysis, patients ([3]; CLDE225X2101 study): three | Half-life (t 1/2) ([3]; as reported in non-Asian patients): ~ 28 days | AUClast ([3]; cycle 1 day 15, 400 mg, non-Asian patients (CLDE225X2101)): 8806 ng·h/mL | Maximum tolerated dose (MTD), once daily [3, 8]: 800 mg q.d. | Maximum tolerated dose (MTD), twice daily [3, 8]: 250 mg b.i.d. | Effect on muscle cells [4]: induce muscle contraction and muscle fiber twitching | Commonly reported AE: alopecia [5]: 63% | Commonly reported AE: asthenia [5]: 36% | Commonly reported AE: dysgeusia [5]: 70% | Commonly reported AE: weight loss [5]: 46% | Inhibition in GLI1 (normal skin, end of cycle 1 vs before treatment) ([6]; group 1, 400 mg, four patients): 32–88% | Inhibition in GLI1 (normal skin, end of cycle 1 vs before treatment) ([6]; group 1, 600 mg, nine patients): 73–96% | Inhibition in GLI1 (normal skin, end of cycle 1 vs before treatment) ([6]; group 2, 400 mg, six patients): 6.8–95% | Inhibition in GLI1 (normal skin, end of cycle 1 vs before treatment) ([6]; group 2, 600 mg, two patients): 53–83% | GLI1 expression in normal skin samples ([6]; paired samples from 22 patients, all except one patient): decreased GLI1 expression | Antitumor activity [7]: antitumor activity
